Converted amounts (≈) assume the structure as drawn.
Columns and labels:
[1] = In vitro for cytotoxicity in MT-4 lymphocytes in the absence of HIV infection; type: cell-based, MT4; details: human
Summary of the method: (§1)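 Uninfected MT-4 lymphocytes were cultured with compound. CC50 is the concentration at which 50% of cells remain viable.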

[2] = target: Human immunodeficiency virus type 1 protease (Human immunodeficiency virus 1, UniProt Q72874); experiment: Inhibition of purified recombinant HIV-1 protease in a fluorogenic assay
Summary of the method: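 Purified recombinant HIV-1 protease, with cleavage of the fluorogenic substrate DABCYL-[…]-Pro-Ile-Val-Gln-EDANS as read-out. Value is the inhibitor concentration giving 50% inhibition of protease activity.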

[3] = test system: Human immunodeficiency virus 1; experiment: Compound was tested in vitro for inhibition of cytopathic effect of HIV-1 3B in MT-4 lymphocytes; type: functional, organism-based
Summary of the method: (§2)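 MT-4 lymphocytes were infected with HIV-1 3B at an MOI of either 0.001 or 0.032 tissue culture infective dose per cell. EC50 is the concentration preventing 50% of viral cytopathic effect, from a single triplicate assay. No effect means no activity up to 100 μM or up to the cytotoxic concentration.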

MT4 = experiment: In vitro for cytotoxicity in MT-4 lymphocytes in the absence of HIV infection.; type: functional; details: Homo sapiens; summary of the method: as §1
[4] = test system: Human immunodeficiency virus 1; experiment: In vitro for inhibition of cytopathic effect of HIV-1 3B in MT-4 lymphocytes.; type: functional, organism-based; summary of the method: as §2
[5] = Estimated solubility (buffer pH 7.4); type: ADME; details: read-out: S
Summary of the method: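 Solubility was estimated in pH 7.4 phosphate buffer.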

| Structure (SMILES) | CC50 [1] [nM] | IC50 [2] [nM] | EC50 [3] [nM] | CC50 (MT4) [nM] | EC50 [4] [nM] | solubility [5] [µg/mL] |
| --- | --- | --- | --- | --- | --- | --- |
| CC(C)[C@H](NC(=O)CCc1cccnc1)C(=O)N[C@@H](Cc1ccccc1)C(O)[C@H](Cc1ccccc1)NC(=O)[C@H](NC(=O)CCc1cccnc1)C(C)C (stereo partly specified) | 55000 | 22 | 10000 |  |  |  |
| CC(C)[C@H](NC(=O)OCc1ccncc1)C(=O)N[C@@H](Cc1ccccc1)[C@H](O)[C@H](O)[C@H](Cc1ccccc1)NC(=O)[C@H](NC(=O)OCc1ccncc1)C(C)C |  | 2.3 |  | > 100000 | 600 | 0.62 (≈ 0.806 µM) |
| CC(C)[C@H](NC(=O)OCc1ccccn1)C(=O)N[C@@H](Cc1ccccc1)[C@@H](O)[C@H](Cc1ccccc1)NC(=O)[C@H](NC(=O)OCc1ccccc1)C(C)C |  | 3 |  | > 100000 | 2200 | 0.6 (≈ 0.813 µM) |
| CC(C)[C@H](NC(=O)CCN1CCOCC1)C(=O)N[C@@H](Cc1ccccc1)[C@@H](O)[C@@H](O)[C@H](Cc1ccccc1)NC(=O)[C@H](NC(=O)CCN1CCOCC1)C(C)C |  | 23 |  | > 100000 | 53000 | > 1050 |
| CC(C)[C@H](NS(=O)(=O)CCc1ccccn1)C(=O)N[C@@H](Cc1ccccc1)[C@@H](O)[C@@H](O)[C@H](Cc1ccccc1)NC(=O)[C@H](NS(=O)(=O)CCc1ccccn1)C(C)C | > 100000 | < 1 | 2000 |  |  | 26 (≈ 31.1 µM) |
| CC(C)[C@H](NS(=O)(=O)CCc1ccncc1)C(=O)N[C@@H](Cc1ccccc1)[C@H](O)[C@H](O)[C@H](Cc1ccccc1)NC(=O)[C@H](NS(=O)(=O)CCc1ccncc1)C(C)C | > 100000 | 13 | 19000 |  |  | 55 (≈ 65.7 µM) |
| CC(C)[C@H](NC(=O)OCCN1CCOCC1)C(=O)N[C@@H](Cc1ccccc1)[C@@H](O)[C@H](Cc1ccccc1)NC(=O)[C@H](NC(=O)OCc1ccccc1)C(C)C | > 100000 | 9 | 6900 |  |  | 6.8 (≈ 8.95 µM) |
| CC(C)[C@H](NS(=O)(=O)CCc1ccccn1)C(=O)N[C@@H](Cc1ccccc1)[C@H](O)[C@H](O)[C@H](Cc1ccccc1)NC(=O)[C@H](NS(=O)(=O)CCc1ccccn1)C(C)C | > 100000 | 1.6 | 1800 |  |  | 0.047 (≈ 0.0561 µM) |
| CC(C)[C@H](NC(=O)N(C)Cc1ccccn1)C(=O)N[C@@H](Cc1ccccc1)[C@@H](O)[C@@H](O)[C@H](Cc1ccccc1)NC(=O)[C@H](NC(=O)N(C)Cc1ccccn1)C(C)C |  | 1.66 |  | > 100000 | 1500 | 225 (≈ 283 µM) |
| CC(C)[C@H](NC(=O)/C=C/c1cccnc1)C(=O)N[C@@H](Cc1ccccc1)C(O)[C@H](Cc1ccccc1)NC(=O)[C@H](NC(=O)/C=C/c1cccnc1)C(C)C (stereo partly specified) |  | 2.2 |  | > 100000 | 2800 | 4.9 (≈ 6.7 µM) |
| CC(C)[C@H](NC(=O)OCc1cccnc1)C(=O)N[C@@H](Cc1ccccc1)[C@@H](O)[C@H](Cc1ccccc1)NC(=O)[C@H](NC(=O)OCc1ccccc1)C(C)C |  | 4 |  | > 100000 | 2800 | 0.9 (≈ 1.22 µM) |
| CC(C)[C@H](NC(=O)N(C)Cc1cscn1)C(=O)N[C@@H](Cc1ccccc1)[C@H](O)[C@H](O)[C@H](Cc1ccccc1)NC(=O)[C@H](NC(=O)N(C)Cc1cscn1)C(C)C |  | < 1 |  | > 100000 | 500 | 6.5 (≈ 8.05 µM) |
| CC(C)[C@H](NC(=O)N(C)Cc1cscn1)C(=O)N[C@@H](Cc1ccccc1)[C@@H](O)[C@H](O)[C@H](Cc1ccccc1)NC(=O)[C@H](NC(=O)N(C)Cc1cscn1)C(C)C |  | < 1 |  | > 100000 | 190 | 159 (≈ 197 µM) |
| CC(C)[C@H](NC(=O)N(C)CCc1ccccn1)C(=O)N[C@@H](Cc1ccccc1)[C@H](O)[C@H](O)[C@H](Cc1ccccc1)NC(=O)[C@H](NC(=O)N(C)CCc1ccccn1)C(C)C |  | 31 |  | 95000 | 12000 | 86 (≈ 104 µM) |
| CC(C)[C@H](NC(=O)N(C)Cc1cscn1)C(=O)N[C@@H](Cc1ccccc1)[C@H](O)[C@@H](O)[C@H](Cc1ccccc1)NC(=O)[C@H](NC(=O)N(C)Cc1csc(N)n1)C(C)C | > 100000 | < 1 | 1500 |  |  | 331 (≈ 403 µM) |
| CC(C)[C@H](NC(=O)N1CCN(Cc2ccccc2)CC1)C(=O)N[C@@H](Cc1ccccc1)[C@@H](O)[C@@H](O)[C@H](Cc1ccccc1)NC(=O)[C@H](NC(=O)N1CCN(Cc2ccccc2)CC1)C(C)C | 17000 | 7.8 | 4300 |  |  | 9 (≈ 9.96 µM) |
| CC(C)[C@H](NC(=O)N1CCN(c2ccccc2)CC1)C(=O)N[C@@H](Cc1ccccc1)[C@@H](O)[C@@H](O)[C@H](Cc1ccccc1)NC(=O)[C@H](NC(=O)N1CCN(c2ccccc2)CC1)C(C)C | 18000 | 1.4 | 1700 |  |  | 1 (≈ 1.14 µM) |

| Structure (SMILES) | CC50 [1] [nM] | IC50 [2] [nM] | EC50 [3] [nM] | CC50 (MT4) [nM] | EC50 [4] [nM] | solubility [5] [µg/mL] |
| --- | --- | --- | --- | --- | --- | --- |
| CC(C)[C@H](NS(=O)(=O)CCc1ccccn1)C(=O)N[C@@H](Cc1ccccc1)[C@@H](O)[C@H](O)[C@H](Cc1ccccc1)NC(=O)[C@H](NS(=O)(=O)CCc1ccccn1)C(C)C | > 100000 | < 1 | 1500 |  |  |  |
| CC(C)[C@H](NC(=O)OCc1ccncc1)C(=O)N[C@@H](Cc1ccccc1)[C@@H](O)[C@@H](O)[C@H](Cc1ccccc1)NC(=O)[C@H](NC(=O)OCc1ccncc1)C(C)C |  | 1.7 |  | > 100000 | 610 | 55 (≈ 71.5 µM) |
| CC(C)[C@H](NC(=O)N(C)Cc1nccs1)C(=O)N[C@@H](Cc1ccccc1)[C@H](O)[C@H](O)[C@H](Cc1ccccc1)NC(=O)[C@H](NC(=O)N(C)Cc1nccs1)C(C)C |  | < 1 |  | > 100000 | 390 | 57 (≈ 70.6 µM) |
| CC(C)[C@H](NS(=O)(=O)CCc1ccncc1)C(=O)N[C@@H](Cc1ccccc1)[C@@H](O)[C@H](O)[C@H](Cc1ccccc1)NC(=O)[C@H](NS(=O)(=O)CCc1ccncc1)C(C)C | > 100000 | 24 | 16000 |  |  | 32 (≈ 38.2 µM) |
| CC(C)[C@H](NC(=O)N1CCOCC1)C(=O)N[C@@H](Cc1ccccc1)[C@H](O)[C@H](O)[C@H](Cc1ccccc1)NC(=O)[C@H](NC(=O)N1CCOCC1)C(C)C | > 100000 | 43 | 88000 |  |  |  |
| CC(C)[C@H](NC(=O)N(C)Cc1nccs1)C(=O)N[C@@H](Cc1ccccc1)[C@H](O)[C@@H](O)[C@H](Cc1ccccc1)NC(=O)[C@H](NC(=O)N(C)Cc1csc(N)n1)C(C)C | > 100000 | < 1 | 1600 |  |  | 196 (≈ 238 µM) |
| CC(C)[C@H](NC(=O)N(C)Cc1nccs1)C(=O)N[C@@H](Cc1ccccc1)[C@@H](O)[C@H](O)[C@H](Cc1ccccc1)NC(=O)[C@H](NC(=O)N(C)Cc1nccs1)C(C)C |  | < 1 |  | > 100000 | 390 | 101 (≈ 125 µM) |
| CC(C)[C@H](NC(=O)N(C)Cc1ccccn1)C(=O)N[C@@H](Cc1ccccc1)[C@H](O)[C@@H](O)[C@H](Cc1ccccc1)NC(=O)[C@H](NC(=O)N(C)Cc1cscn1)C(C)C |  | < 1 |  | > 100000 | 200 | 1 (≈ 1.25 µM) |
| CC(C)[C@H](NC(=O)N(C)Cc1cscn1)C(=O)N[C@@H](Cc1ccccc1)[C@@H](O)[C@@H](O)[C@H](Cc1ccccc1)NC(=O)[C@H](NC(=O)N(C)Cc1cscn1)C(C)C |  | < 1 |  | > 100000 | 630 | 286 (≈ 354 µM) |
| CC(C)[C@H](NC(=O)c1ccc2ccccc2n1)C(=O)N[C@@H](Cc1ccccc1)C(O)[C@H](Cc1ccccc1)NC(=O)[C@H](NC(=O)c1ccc2ccccc2n1)C(C)C (stereo partly specified) |  | 1.6 |  | > 100000 | 2100 | 0.23 (≈ 0.295 µM) |
| CC(C)[C@H](NC(=O)CCc1cccnc1)C(=O)N[C@@H](Cc1ccccc1)[C@@H](O)[C@@H](O)[C@H](Cc1ccccc1)NC(=O)[C@H](NC(=O)CCc1cccnc1)C(C)C | > 100000 | 1.5 | 9500 |  |  |  |
| CC(C)[C@H](NC(=O)N(C)Cc1ccccn1)C(=O)N[C@@H](Cc1ccccc1)[C@H](O)[C@@H](O)[C@H](Cc1ccccc1)NC(=O)[C@H](NC(=O)N(C)Cc1csc(N)n1)C(C)C |  | < 1 |  | > 100000 | 560 | 386 (≈ 473 µM) |
| CC(C)[C@H](NC(=O)N1CCN(Cc2ccccc2)CC1)C(=O)N[C@@H](Cc1ccccc1)[C@H](O)[C@H](O)[C@H](Cc1ccccc1)NC(=O)[C@H](NC(=O)N1CCN(Cc2ccccc2)CC1)C(C)C | > 100000 | 9 | 9400 |  |  | 1.7 (≈ 1.88 µM) |
| CC(C)[C@H](NC(=O)OCc1ccccn1)C(=O)N[C@@H](Cc1ccccc1)[C@@H](O)[C@H](O)[C@H](Cc1ccccc1)NC(=O)[C@H](NC(=O)OCc1ccccn1)C(C)C |  | < 1 |  | > 100000 | 60 | 2.4 (≈ 3.12 µM) |
| CC(C)[C@H](NC(=O)CCc1ccccn1)C(=O)N[C@@H](Cc1ccccc1)C(O)[C@H](Cc1ccccc1)NC(=O)[C@H](NC(=O)CCc1ccccn1)C(C)C (stereo partly specified) | > 100000 | 12 | 2200 |  |  |  |
| CC(C)[C@H](NC(=O)N(C)Cc1nccs1)C(=O)N[C@@H](Cc1ccccc1)[C@@H](O)[C@@H](O)[C@H](Cc1ccccc1)NC(=O)[C@H](NC(=O)N(C)Cc1nccs1)C(C)C |  | 1 |  | > 100000 | 1700 | 137 (≈ 170 µM) |
| CC(C)[C@H](NC(=O)N(C)CCc1ccccn1)C(=O)N[C@@H](Cc1ccccc1)[C@@H](O)[C@@H](O)[C@H](Cc1ccccc1)NC(=O)[C@H](NC(=O)N(C)CCc1ccccn1)C(C)C |  | 22 |  | > 100000 | 13000 | 355 (≈ 431 µM) |
